Measured values as given in PubChem BioAssay.
The source made the active and inactive calls.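 Rule for the calls, unless noted: active = mean duplicate potentiation above the buffer control mean plus 5 SD of buffer wells; inactive = the rest.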

Key:
[1] = nonspecific flux increase, KCNQ1-free cells – parental CHO cells, counter-screen for KCNQ1 potentiator project (AID 493006;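 active = duplicate-averaged activation above buffer control mean plus 5 SD of those controls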); conditions: parental CHO-K1 cells, FluxOR thallium flux, at 10 µM; active compounds read high
Summary of the method: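 Assay system: Untransfected host CHO-K1 cells with FluxOR thallium dye | Probe or stimulus: Potassium/thallium depolarization pulse | Schedule: Overnight 37 °C plating, 90 min RT dye, 20 min compound | Detection: Kinetic thallium-flux fluorescence | Read-out: Max-minus-min fluorescence over baseline, percent of buffer-to-R-L3 span | Benchmarks: Low control buffer, high control R-L3 activator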

[2] = target: Potassium voltage-gated channel subfamily KQT member 1 (Homo sapiens) (UniProt P51787); assay: enhancement of KCNQ1 channel thallium flux – FluxOR thallium flux, CHO cells, duplicates, confirmation (AID 493007;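 active = potentiation averaged over duplicate wells exceeding buffer-only control mean by more than 3 SD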;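 for outcome: cells depolarized by a potassium plus thallium sulfate stimulus after compound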); conditions: KCNQ1 cell line, FluxOR thallium flux fluorescence, at 10 µM; active compounds read high, % of reference activator effect, buffer zero
Chain of Potassium voltage-gated channel subfamily KQT member 1 (Homo sapiens) (P51787 whole entry, looked up): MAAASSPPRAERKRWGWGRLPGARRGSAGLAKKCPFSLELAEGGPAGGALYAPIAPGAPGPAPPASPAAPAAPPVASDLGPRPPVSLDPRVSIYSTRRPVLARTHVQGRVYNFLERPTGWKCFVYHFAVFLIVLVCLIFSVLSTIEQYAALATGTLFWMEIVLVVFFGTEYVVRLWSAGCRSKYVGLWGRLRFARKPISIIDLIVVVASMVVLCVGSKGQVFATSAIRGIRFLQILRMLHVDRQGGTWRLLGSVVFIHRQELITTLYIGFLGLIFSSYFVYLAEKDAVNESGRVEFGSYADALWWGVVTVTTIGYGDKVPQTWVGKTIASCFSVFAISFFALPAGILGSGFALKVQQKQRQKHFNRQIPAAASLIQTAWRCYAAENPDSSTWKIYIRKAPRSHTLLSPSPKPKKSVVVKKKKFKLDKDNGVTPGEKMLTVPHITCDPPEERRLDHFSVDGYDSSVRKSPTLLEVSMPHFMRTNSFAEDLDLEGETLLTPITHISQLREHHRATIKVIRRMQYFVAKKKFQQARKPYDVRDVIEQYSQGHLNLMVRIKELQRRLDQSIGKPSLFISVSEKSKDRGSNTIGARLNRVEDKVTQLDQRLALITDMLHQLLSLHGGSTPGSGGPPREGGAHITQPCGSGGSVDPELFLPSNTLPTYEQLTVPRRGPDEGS
Summary of the method: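 Material: KCNQ1-expressing CHO cell line; Incubation: FluxOR dye loading 90 min, compound exposure 20 min, room temperature; Detection: FluxOR Tl+ flux fluorescence, 10 s baseline plus 110 s recording; Read-out: percent activation between buffer and R-L3 responses; Control set: buffer-only wells as 0% and R-L3 activator as 100%; Replication: duplicate wells per compound.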

[3] = target: Potassium voltage-gated channel subfamily KQT member 2 (Rattus norvegicus) (UniProt O88943); assay: KCNQ2 thallium flux enhancement – KCNQ2-CHO-K1 cells, selectivity assay for KCNQ1 potentiator project (AID 493009); conditions: FluxOR thallium flux fluorescence, at 10 µM; active compounds read high, scaled: buffer 0, activator control 100;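 note: assay conditions were tuned for KCNQ1 rather than KCNQ2 modulators; signal is max minus min fluorescence divided by baseline after thallium stimulus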
Chain of Potassium voltage-gated channel subfamily KQT member 2 (Rattus norvegicus) (O88943 whole entry, looked up): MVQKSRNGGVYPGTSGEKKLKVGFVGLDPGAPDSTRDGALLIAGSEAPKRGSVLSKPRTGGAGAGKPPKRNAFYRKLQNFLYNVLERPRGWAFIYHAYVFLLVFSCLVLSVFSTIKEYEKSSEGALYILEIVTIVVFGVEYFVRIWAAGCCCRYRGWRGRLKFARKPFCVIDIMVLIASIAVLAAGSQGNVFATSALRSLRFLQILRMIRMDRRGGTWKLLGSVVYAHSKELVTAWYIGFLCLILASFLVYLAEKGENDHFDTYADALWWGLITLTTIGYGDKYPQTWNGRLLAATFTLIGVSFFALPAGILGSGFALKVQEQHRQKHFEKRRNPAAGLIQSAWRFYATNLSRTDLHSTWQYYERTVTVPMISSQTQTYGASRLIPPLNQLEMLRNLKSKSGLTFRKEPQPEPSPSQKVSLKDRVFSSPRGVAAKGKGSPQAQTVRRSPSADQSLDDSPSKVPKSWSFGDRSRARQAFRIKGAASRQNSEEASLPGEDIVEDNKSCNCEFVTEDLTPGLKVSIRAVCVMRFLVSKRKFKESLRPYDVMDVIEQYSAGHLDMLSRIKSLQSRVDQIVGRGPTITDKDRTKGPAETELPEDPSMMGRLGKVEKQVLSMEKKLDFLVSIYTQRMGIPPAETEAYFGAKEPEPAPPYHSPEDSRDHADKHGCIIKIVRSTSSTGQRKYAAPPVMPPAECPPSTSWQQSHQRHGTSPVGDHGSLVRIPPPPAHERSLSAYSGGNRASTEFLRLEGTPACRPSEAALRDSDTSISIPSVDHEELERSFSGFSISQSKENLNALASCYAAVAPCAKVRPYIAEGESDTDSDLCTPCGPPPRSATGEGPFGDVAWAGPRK

[4] = target: Potassium voltage-gated channel subfamily KQT member 1 (Homo sapiens) (UniProt P51787); assay: KCNQ1 activators by electrophysiology – IonWorks patch clamp, KCNQ1-CHO cells, orthogonal assay for KCNQ1 potentiator project, confirmation (AID 493184;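 active = current rise at least 3 SD above the untreated control mean in each of two repeat wells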;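 for current potentiation: percent change of the same well's current before compound addition so 0% = no change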); conditions: automated patch clamp current, at 10 µM; active compounds read high
Summary of the method: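 assay system = KCNQ1-expressing CHO cells | medium = external bath solution at pH 7.4 | probe or stimulus = 2,000 ms depolarization, -90 to +40 mV | compound dosing = 10 µM final, single point | measured by = automated voltage clamp, amphotericin B perforated patch | measure = percent current increase versus pre-compound level | replication = duplicates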

Row | SMILES | activation [1] | potentiation [2] | potentiation [3] | outcome [4] | outcome [1] | outcome [2] | outcome [3] | current potentiation [4]
1 | COc1cc(CN2CCC(C)CC2)ccc1OCc1ccccc1 | 292% (active) | 90% (active) | 300% (active) | inactive | – | – | – | –
2 | Cn1nnnc1SCC(=O)NCc1ccc2c(c1)OCO2 | – | – | – | inactive | inactive | inactive | inactive | –
3 | CCOc1ccc(C(=O)N2CCCC(c3nc(-c4ccc(C)o4)no3)C2)cc1 (stereo not given) | – | – | – | inactive | inactive | inactive | inactive | –
4 | O=C(NC(=S)N1CCN(C/C=C/c2ccccc2)CC1)c1ccc(F)cc1 | 190% (active) | 74% (active) | 260% (active) | inactive | – | – | – | –
5 | O=c1c2ccccc2sn1-c1ccccc1 | 180% (active) | 59% (active) | 148% (active) | inactive | – | – | – | –
6 | Cc1ccc(-c2noc(CCC(=O)Nc3ccccc3N3CCN(C)CC3)n2)cc1 | – | – | – | inactive | inactive | inactive | inactive | –
7 | CCn1ncc(CN2CCC(C(=O)Nc3cccc(-c4cccc(F)c4)c3)CC2)c1C | – | – | – | inactive | inactive | inactive | inactive | –
8 | CCn1nnc2cc(C(=O)Nc3cc(S(C)(=O)=O)ccc3Cl)ccc21 | – | – | – | inactive | inactive | inactive | inactive | –
9 | COc1cccc(C(=O)NNC(=O)C(=O)Nc2ccc(OC)cc2OC)c1 | 178% (active) | 41% (active) | 202% (active) | inactive | – | – | – | –
10 | Cc1cc(N2CCN(C)CC2)nc2ccc(NC(=S)NCCCN3CCc4ccccc4C3)cc12 | – | – | – | inactive | inactive | inactive | inactive | –
11 | CC(=O)N[C@H]1[C@H](OC2CCCCC2)O[C@H](COC(C)=O)[C@@H](OC(C)=O)[C@@H]1OC(C)=O | – | – | – | inactive | inactive | inactive | inactive | –
12 | CCC1CCCCN1C(=S)NC(=O)c1cccs1 (stereo not given) | 470% (active) | 216% (active) | 493% (active) | inactive | – | – | – | –
13 | COc1ccc(-n2c(C)cc(C(=O)CCl)c2C)cc1 | – | – | – | inactive | inactive | inactive | inactive | –
14 | C/C(=N\NC(=O)C1COc2ccccc2O1)c1ccc(N2CCOCC2)cc1 (stereo not given) | – | – | – | inactive | inactive | inactive | inactive | –
15 | CC(=O)Nc1cc(NC(C)=O)cc(C(=O)OC(C)C(=O)Nc2ccc(S(=O)(=O)N3CCCC3)cc2)c1 (stereo not given) | 224% (active) | 54% (active) | 216% (active) | inactive | – | – | – | –
16 | Oc1c(N=Nc2ccccn2)ccc2ccccc12 | 182% (active) | 91.5% (active) | 168% (active) | inactive | – | – | – | –
17 | Cn1c(=O)c2c3c(sc2n2c(SCC(N)=O)nnc12)CC(C(C)(C)C)CC3 (stereo not given) | – | – | – | inactive | inactive | inactive | inactive | –
18 | Cc1cc(NC(=O)CSc2nc(C3CC3)nc3sc(C)c(C)c23)no1 | 148% (active) | 38% (active) | 172% (active) | inactive | – | – | – | –
19 | COc1ccc2c(CCNC(=O)CN3C(=O)c4ccccc4C3=O)c[nH]c2c1 | – | – | – | inactive | inactive | inactive | inactive | –
20 | Cc1nc2ccccc2c(N)c1C(=O)/C=C/c1ccccc1 | – | – | – | inactive | inactive | inactive | inactive | –

Row | SMILES | activation [1] | potentiation [2] | potentiation [3] | outcome [4] | outcome [1] | outcome [2] | outcome [3] | current potentiation [4]
21 | CCc1nnc(NC(=O)c2ccc(S(=O)(=O)N(CC)Cc3ccccc3)cc2)o1 | 254% (active) | 107% (active) | 270% (active) | inactive | – | – | – | –
22 | CCOC(=O)CSc1nc(C2CC2)cc(-c2ccc(F)cc2)c1C#N | 166% (active) | 52% (active) | 160% (active) | inactive | – | – | – | –
23 | CCCCC/C=N\NC(=O)Cc1ccc([N+](=O)[O-])cc1 | – | – | – | inactive | inactive | inactive | inactive | –
24 | CC(=O)c1c(N)[nH]c(-c2ccccc2)nc1=S | – | – | – | inactive | inactive | inactive | inactive | –
25 | COc1ccc(C(=O)CSc2nnc(NC(=O)C3CC(=O)N(c4cccc(OC)c4)C3)s2)cc1 (stereo not given) | – | – | – | inactive | inactive | inactive | inactive | –
26 | O=C1c2ccccc2NC(c2ccc(-c3cccc(Cl)c3)o2)N1O (stereo not given) | – | – | – | inactive | inactive | inactive | inactive | –
27 | O=C(NCc1ccccn1)c1ccc(COc2ccc(Cl)cc2)o1 | 138% (active) | 26.5% (active) | 156% (active) | inactive | – | – | – | –
28 | C/C(=C/CCC(C)[C@H]1CC[C@@]2(C)C3=C(CC[C@]12C)[C@@]1(C)CCC(=O)C(C)(C)[C@@H]1CC3)C(=O)O (stereo not given in full) | 829% (active) | 298% (active) | 680% (active) | inactive | – | – | – | –
29 | Cc1ccc(S(=O)(=O)N2CCN(C(=O)CCC(=O)OCC(=O)Nc3cccc(C#N)c3)CC2)cc1 | – | – | – | inactive | inactive | inactive | inactive | –
30 | COc1ccc(-c2nc3ccc(C(=O)NCC(OC)OC)cc3nc2-c2ccc(OC)c(OC)c2)cc1OC | – | – | – | inactive | inactive | inactive | inactive | –
31 | N=C1S/C(=C\c2ccco2)C(=O)N1c1nccs1 | 138% (active) | – | 186% (active) | inactive | – | inactive | – | –
32 | CCOC(=O)c1cnc2c(C(=O)OC)cccc2c1NCCN1CCOCC1 | – | – | – | inactive | inactive | inactive | inactive | –
33 | CCOC(=O)Cc1csc(NC(=S)NC(=O)c2ccc(F)cc2)n1 | – | – | – | inactive | inactive | inactive | inactive | –
34 | CN=C1c2cc3cc(OC)ccc3n2CCN1Cc1ccccc1 | – | – | – | inactive | inactive | inactive | inactive | –
35 | Cc1sc2nc(CSc3ccccc3)nc(N3CCN(C)CC3)c2c1C | – | – | – | inactive | inactive | inactive | inactive | –
36 | CCN(CC(=O)Nc1ccc(OC)cc1)C(=O)CSCC(=O)Nc1ccc(C)cc1 | – | – | – | inactive | inactive | inactive | inactive | –
37 | O=C(NC(=S)Nc1ccccc1)c1ccc(Br)o1 | – | 21.5% (active) | 158% (active) | inactive | inactive | – | – | –
38 | Cc1nnc(SCC(=O)N(Cc2ccccc2)C(C)C)n1-c1ccccc1 | – | – | – | inactive | inactive | inactive | inactive | –
39 | CCCc1cc(=O)[nH]c(SCC(=O)NC(=O)c2ccccc2)n1 | – | – | – | inactive | inactive | inactive | inactive | –
40 | Fc1ccc(COc2ccc(Br)cc2CNCc2ccncc2)cc1 | – | – | – | inactive | inactive | inactive | inactive | –

Row | SMILES | activation [1] | potentiation [2] | potentiation [3] | outcome [4] | outcome [1] | outcome [2] | outcome [3] | current potentiation [4]
41 | CC(=O)/C=C1/C(=O)Nc2ccccc21 | 167% (active) | 63.5% (active) | 188% (active) | inactive | – | – | – | –
42 | CC(C)N(C(=O)CSc1ncnc2sc(-c3ccccc3)cc12)C(C)C | – | – | – | inactive | inactive | inactive | inactive | –
43 | CN1CCN(CC/C=C2/c3ccccc3Sc3ccc(S(=O)(=O)N(C)C)cc32)CC1 | – | – | – | inactive | inactive | inactive | inactive | –
44 | O=c1c(Cl)c(Cl)cnn1Cc1nnc(-c2ccccc2Br)o1 | – | – | – | – | inactive | inactive | inactive | 14.7% (active)
45 | CCC1=NN(C(=O)c2ccc(Br)cc2)C(O)(c2ccccc2)C1 (stereo not given) | – | – | – | inactive | inactive | inactive | inactive | –
46 | CCOC(=O)c1cc2c(=O)n3ccccc3nc2n(CCCOC)c1=NC(=O)c1ccncc1 | – | – | – | inactive | inactive | inactive | inactive | –
47 | CC(C)(C)C(=O)NC1CC2CCCC(C1)N2C(=O)Nc1ccccc1 (stereo not given) | – | – | – | inactive | inactive | inactive | inactive | –
48 | CCN(C(=O)c1cc2cc3ccc(C)cc3nc2o1)c1ccc(OC)cc1 | – | – | – | inactive | inactive | inactive | inactive | –
49 | Cc1cccc(NC(=S)NNC(=O)c2cc3c(s2)CCC(C)C3)c1C (stereo not given) | 192% (active) | 55.5% (active) | 264% (active) | inactive | – | – | – | –
50 | Cc1ccc(-n2[nH]c(C)c(/C=N/N3C(=O)c4cccc5cccc(c45)C3=O)c2=O)cc1 | 153% (active) | 86% (active) | 225% (active) | inactive | – | – | – | –
51 | COc1ccc(OC)c(NC(=O)C(=O)NNC(=O)C23CC4CC(CC(C4)C2)C3)c1 | 404% (active) | 244% (active) | 463% (active) | inactive | – | – | – | –
52 | CCOC(=O)c1sc(NC(=O)c2ccc(OC(C)=O)cc2)nc1C | – | – | – | inactive | inactive | inactive | inactive | –
53 | Cc1ccc2nc(NC(=S)NC(=O)c3cccs3)sc2c1 | 168% (active) | 66% (active) | 158% (active) | inactive | – | – | – | –
54 | Cc1cccc2sc(N(CCCN(C)C)C(=O)CCS(=O)(=O)c3ccccc3)nc12 | – | – | – | inactive | inactive | inactive | inactive | –
55 | COc1ccc(/C=C2/SC(=S)N(NS(=O)(=O)c3ccccc3)C2=O)cc1 | 195% (active) | 84.5% (active) | 180% (active) | inactive | – | – | – | –
56 | Cc1ccc(Sc2ccc(CN3CCCC3)cc2[N+](=O)[O-])cc1 | – | – | – | inactive | inactive | inactive | inactive | –
57 | Cc1c(Cl)cccc1NC(=O)Cn1c(CCC(=O)O)ccc1-c1ccccc1 | – | – | – | inactive | inactive | inactive | inactive | –
58 | S=C1NC2(CCCCC2)Cc2ccccc21 | – | – | – | inactive | inactive | inactive | inactive | –
59 | O=C(NC(=S)N1CCN(c2ccc(F)cc2)CC1)c1cccs1 | 274% (active) | 84.5% (active) | 338% (active) | inactive | – | – | – | –
60 | COc1ccc(C(=O)CSc2nnc(CNC(=O)c3ccc(OC)cc3)n2C)cc1 | – | 21% (active) | – | inactive | inactive | – | inactive | –
